Assay results published in ChEMBL document CHEMBL5331128, “Alicyclic Ring Size Variation of 4-Phenyl-2-naphthoic Acid Derivatives as P2Y14 Receptor Antagonists” (J Med Chem, 2023).
Calls of active or inactive are those of the source.

Experiments:
[1] = Lipophilicity, log D of compound at pH 7.4 incubated for 20 hrs by HPLC analysis; assay type: physicochemical; settings: buffer
P2Y purinoceptor 14 [2] = target: T1, P2Y purinoceptor 14 (Homo sapiens, UniProt Q15391); experiment: Displacement of fluorescent tracer 4-(4-(1-(4-(1-(6-(3-carboxylato-4-(3-iminio-3H-xanthen-9-yl)benzamido)hexyl)-4,5-dihydro-1H-pyrrol-3-yl)butyl)piperidin-1-ium-4-yl)phenyl)-7-(4-(trifluoromethyl)phenyl)-2-naphthoate from human P2Y14R stably expressed in CHO cells assessed as inhibition constant by flow cytometry; assay type: cell-based
T1 sequence (Q15391 whole entry): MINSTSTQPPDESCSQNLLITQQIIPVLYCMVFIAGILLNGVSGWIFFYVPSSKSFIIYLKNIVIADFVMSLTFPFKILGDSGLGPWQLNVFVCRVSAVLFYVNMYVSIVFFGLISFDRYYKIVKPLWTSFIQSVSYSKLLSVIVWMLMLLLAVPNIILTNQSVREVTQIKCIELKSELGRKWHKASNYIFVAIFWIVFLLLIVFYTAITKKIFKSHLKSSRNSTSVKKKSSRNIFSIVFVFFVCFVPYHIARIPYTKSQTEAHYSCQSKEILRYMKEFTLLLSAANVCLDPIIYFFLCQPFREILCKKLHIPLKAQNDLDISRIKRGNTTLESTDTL
How it was run: (§1)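 Whole-cell competitive binding: CHO cells expressing hP2Y14R (or HEK-293 cells expressing mP2Y14R) incubated with AlexaFluor488-labelled antagonist tracer at 20 nM.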

P2Y purinoceptor 14 [3] = target: T1, P2Y purinoceptor 14; experiment: Displacement of fluorescent tracer 4-(4-(1-(4-(1-(6-(3-carboxylato-4-(3-iminio-3H-xanthen-9-yl)benzamido)hexyl)-4,5-dihydro-1H-pyrrol-3-yl)butyl)piperidin-1-ium-4-yl)phenyl)-7-(4-(trifluoromethyl)phenyl)-2-naphthoate from human P2Y14R stably expressed in CHO cells by flow cytometry; assay type: cell-based; how it was run: as §1
P2Y purinoceptor 14 [4] = target: T2, P2Y purinoceptor 14 (Mus musculus, UniProt Q9ESG6); experiment: Displacement of fluorescent tracer 4-(4-(1-(4-(1-(6-(3-carboxylato-4-(3-iminio-3H-xanthen-9-yl)benzamido)hexyl)-4,5-dihydro-1H-pyrrol-3-yl)butyl)piperidin-1-ium-4-yl)phenyl)-7-(4-(trifluoromethyl)phenyl)-2-naphthoate from mouse P2Y14R stably expressed in human HEK293 cells by flow cytometry; assay type: cell-based
T2 sequence (Q9ESG6 whole entry): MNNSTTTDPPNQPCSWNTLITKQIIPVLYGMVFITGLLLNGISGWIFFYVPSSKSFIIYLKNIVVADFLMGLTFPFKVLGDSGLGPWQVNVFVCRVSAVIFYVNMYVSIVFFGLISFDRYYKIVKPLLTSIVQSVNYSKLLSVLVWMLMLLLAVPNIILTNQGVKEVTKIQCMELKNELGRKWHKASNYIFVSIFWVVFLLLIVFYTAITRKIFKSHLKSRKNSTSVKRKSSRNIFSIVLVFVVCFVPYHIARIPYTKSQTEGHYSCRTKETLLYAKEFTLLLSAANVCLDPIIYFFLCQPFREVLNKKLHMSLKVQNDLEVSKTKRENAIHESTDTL
How it was run: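 Whole-cell competitive binding: CHO cells expressing hP2Y14R (or HEK-293 cells expressing mP2Y14R) incubated with AlexaFluor488-labelled antagonist tracer at 20 nM. […] Ki derived by dividing IC50 by 1.72.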

[5] = Selectivity ratio, ratio of IC50 for displacement of fluorescent tracer 4-(4-(1-(4-(1-(6-(3-carboxylato-4-(3-iminio-3H-xanthen-9-yl)benzamido)hexyl)-4,5-dihydro-1H-pyrrol-3-yl)butyl)piperidin-1-ium-4-yl)phenyl)-7-(4-(trifluoromethyl)phenyl)-2-naphthoate from mouse P2Y14R stably expressed in human HEK293 cells to IC50 for displacement of fluorescent tracer 4-(4-(1-(4-(1-(6-(3-carboxylato-4-(3-iminio-3H-xanthen-9-yl)benzamido)hexyl)-4,5-dihydro-1H-pyrrol-3-yl)butyl)piperidin-1-ium-4-yl)phenyl)-7-(4-(trifluoromethyl)phenyl)-2-naphthoate from human P2Y14R stably expressed in CHO cells; assay type: cell-based
Mus musculus = experiment: Antiallodynic activity in CCI surgery neuropathic pain Hsd:ICR mouse model assessed as reversal of mechano-allodynia by measuring paw withdrawal threshold at 10 micromol/kg,po and measured at 1 hrs by von frey test; assay type: functional, organism-based; settings: dose 10.0 µmol/kg
How it was run: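 CCI neuropathic pain in adult male CD-1 mice. Single oral gavage dose of 10 μmol/kg on day 7 post-surgery. Vehicle 5% DMSO + 10% (Kolliphor HS 15:DMSO 5:95) in 0.5% methylcellulose, 0.2 mL. Von Frey paw withdrawal threshold on both hindpaws. Mean ± SD; two-way ANOVA with Dunnett's test.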

[6] = Stability in mouse plasma assessed as half life at 1 uM and measured at 120 mins by LC-MS/MS analysis; assay type: ADME, cell-free
[7] = Stability in human plasma assessed as half life at 1 uM and measured at 120 mins by LC-MS/MS analysis; assay type: ADME, cell-free

| Ki (P2Y purinoceptor 14 [2]) | IC50 (P2Y purinoceptor 14 [3]) | SMILES | logD at 20 h [1] | also measured |
| --- | --- | --- | --- | --- |
| 34 nM | 58.4 nM | O=C(O)c1cc(-c2ccc(/C3=C/CCNCCC3)cc2)c2ccc(-c3ccc(C(F)(F)F)cc3)cc2c1 | 2.9 |  |
| 305 nM | 524 nM | O=C(O)c1cc(-c2ccc([C@@H]3[C@@H]4CNC[C@H]3C4)cc2)c2ccc(-c3ccc(C(F)(F)F)cc3)cc2c1 | 2.8 |  |
| 247 nM | 424 nM | CC(C)(C)OC(=O)NCCCCCCn1cc(CCCCN2CCC(c3ccc(-c4cc(C(=O)O)cc5cc(-c6ccc(C(F)(F)F)cc6)ccc45)cc3)CC2)nn1 |  |  |
| 2800 nM | 4810 nM | CN(C)C(=O)COC(=O)c1cc(-c2ccc([C@]3(O)[C@@H]4CNC[C@H]3C4)cc2)c2ccc(-c3ccc(C(F)(F)F)cc3)cc2c1 |  |  |
| 67.4 nM | 116 nM | NCCCCCCn1cc(CCCCN2CCC(c3ccc(-c4cc(C(=O)O)cc5cc(-c6ccc(C(F)(F)F)cc6)ccc45)cc3)CC2)nn1 |  |  |
|  |  | O=C(O)c1cc(-c2ccc(C3CCNCC3)cc2)c2ccc(-c3ccc(C(F)(F)F)cc3)cc2c1 [PPTN] |  | Activity (Mus musculus): Active; half-life at 1 µM [6]: 1.5 min; half-life at 1 µM [7]: > 720 min |

| SMILES | Ki (P2Y purinoceptor 14 [2]) | IC50 (P2Y purinoceptor 14 [3]) | logD at 20 h [1] | also measured |
| --- | --- | --- | --- | --- |
| O=C(O)c1cc(-c2ccc(C3CC4(CNC4)C3)cc2)c2ccc(-c3ccc(C(F)(F)F)cc3)cc2c1 | 27.1 nM |  | 1.9 |  |
| O=C(O)c1cc(-c2ccc(C3CCCNCCC3)cc2)c2ccc(-c3ccc(C(F)(F)F)cc3)cc2c1 | 10.8 nM | 18.5 nM | 2.5 | IC50 (P2Y purinoceptor 14 [4]): 11.6 nM; Ratio IC50 [5]: 0.627 |
| COC1(c2ccc(-c3cc(C(=O)O)cc4cc(-c5ccc(C(F)(F)F)cc5)ccc34)cc2)CC2(CNC2)C1 | 27 nM | 46.5 nM | 1.8 |  |
| O=C(O)c1cc(-c2ccc(C3(O)CC4(CNC4)C3)cc2)c2ccc(-c3ccc(C(F)(F)F)cc3)cc2c1 | 12.1 nM |  | 0.81 |  |
